Hits are enriched below; roughly 2.9% of the tested compounds scored in any of these assays.
NS3 helicase inh: inhibitors of HCV NS3 helicase, primary screen, biochemical, Cy5 molecular beacon fluorescence; NS3 helicase DNA unwinding; inhibition, % at 10.9 µM; hit rate 0.56% among 290,000; AID 1800, 2009;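 active = inhibition above the mean of all tested compounds plus 3 SD, set per campaign, cut at about 35% in these data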;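 also: 0% = DMSO wells and 100% = thioflavine S control wells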
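Assay system: hepatitis C virus NS3 helicase domain fragment enzyme. Also added: annealed dual-labelled DNA beacon duplex, ATP-started. Timing: 1 h reaction at 25 °C, ATP-initiated. Technique: Cy5 fluorescence at 0 and 60 min, beacon hairpin quenching. Evaluation: % inhibition of unwinding. Replication: one well per compound.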
A3G deaminase: APOBEC3G DNA deaminase inhibitors, primary screen, biochemical, fluorescence, single-stranded DNA substrate, uHTS. DNA dC->dU-editing enzyme APOBEC-3G (Homo sapiens), Q9HC16. recombinant A3G, ssDNA deamination FAM/TAMRA fluorescence. inhibition, % at 20 µM. hit rate 0.28% among 330,000. AID 493012, 2011;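 active = inhibition of at least 40% at 20 µM, with no more than 30% in the related APOBEC3A deaminase screen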;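 also: plate controls were DMSO wells with A3G for no effect and wells lacking A3G enzyme for full effect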
PRMT1 FP inh: PRMT1 methyltransferase inhibitors, primary screen, biochemical, fluorescence polarization; recombinant PRMT1, activity-based probe fluorescence polarization; inhibition, % at 2.79 µM; hit rate 1.3% among 370,000; AID 652257, 2013;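 active = inhibition above about 21% made by adding two undisclosed values, limit read from the data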
A3A deaminase: APOBEC3A ssDNA deaminase inhibitors, primary screen, selectivity assay for APOBEC3G inhibitor project, biochemical, FAM/TAMRA oligo cleavage fluorescence; inhibition, % at 20 µM; DNA dC->dU-editing enzyme APOBEC-3A (Homo sapiens), P31941; recombinant A3A, FAM/TAMRA ssDNA deamination fluorescence; AID 493011, 2011; hit rate 0.41% among 330,000;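 active = at least 40% inhibition at 20 µM here, with at most 30% in a related deaminase screen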;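 also: plate controls were A3A with DMSO for no effect and wells lacking A3A enzyme for full effect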
Target sequence (P31941 whole entry, looked up): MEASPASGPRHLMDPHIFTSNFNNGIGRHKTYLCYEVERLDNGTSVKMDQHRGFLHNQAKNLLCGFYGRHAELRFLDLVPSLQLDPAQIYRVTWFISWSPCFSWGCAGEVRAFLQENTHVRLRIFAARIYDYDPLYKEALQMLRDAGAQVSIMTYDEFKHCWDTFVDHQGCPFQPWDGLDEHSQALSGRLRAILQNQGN
core dimer inh: inhibitors of HCV core protein dimerization, primary screen, biochemical, TR-FRET, high-throughput. TR-FRET GST/Flag-core106 dimerization, 1536-well. inhibition, % at 5 µM. AID 1899, 2009. hit rate 0.33% among 300,000;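 active = inhibition above the mean of all tested compounds plus 3 SD, set per screening campaign, cut at about 45% in these data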
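System: GST/Flag-tagged HCV core106 proteins. Incubation: compound-protein-antibody incubation 4 h at 22.5 °C. Technique: HTRF with 340 nm excitation, 617/671 nm emission. Medium: KF-containing HEPES buffer, pH 7.45, DTT, CHAPS, BSA. Read-out: inhibition (%) from 671 over 617 nm ratio. Also added: Eu(K)-anti-GST 90 ng/mL plus XL665-anti-Flag 1 µg/mL.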
ABHD5 PLIN5 PPI: ABHD5-PLIN5 interaction inhibitors, primary screen, cell lysate, split luciferase complementation, luminescence. Perilipin-5 (Homo sapiens) + 1-acylglycerol-3-phosphate O-acyltransferase ABHD5 (Homo …. Split G. princeps luciferase complementation, 4 h. inhibition, % at 4 µM. hit rate 0.78% among 360,000. AID 602281, 2012;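 active = inhibition above the mean inhibition across every tested compound plus 3 SD, cut at about 22% in these data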;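 also: 0% = DMSO only wells and the 100% control is not disclosed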
* marks the source's active call; other numbers are inactive results; x = no result given; ! = not confirmed by another sample.

SMILES | NS3 helicase inh | A3G deaminase | PRMT1 FP inh | A3A deaminase | core dimer inh | ABHD5 PLIN5 PPI
c1coc(-c2nc(N=C3N=c4ccccc4=N3)[nH]c2-c2ccco2)c1 | x | x | 2 | x | x | -3
Cc1cccc(-c2n[nH]c(=S)n2/N=C/c2cccs2)c1 | -6 | 17 | 6 | -5 | -3 | 3
N#CC1=C(N)SC(N)=C(C#N)C1c1ccc([N+](=O)[O-])cc1 | 21 | -11 | 31* | -6 | 11 | -9
CCCCCCCCCCCCCCCC(=O)OC(CC(=O)O)C[N+](C)(C)C (stereo not drawn) | x | -1 | 2 | 1 | -18 | -1
COc1cc(C2C(C(=O)OC(C)C)=C(C)Nc3[nH]c(=O)[nH]c(=O)c32)ccc1O (stereo not drawn) | 1 | -1 | 0 | -1 | -3 | -5
Cc1csc(NC(=O)/C=C/c2ccc(C)o2)n1 | 15 | 1 | 2 | 0 | 11 | 5
Cc1ccc(Cn2c(=N)c(C(=O)NCc3ccco3)cc3c(=O)n4ccccc4nc32)cc1 | 15 | 7 | 3 | 4 | 63* | 18
CCC(CC)NC(=O)/C=C/c1ccccc1Cl | -2 | -7 | -3 | -3 | -2 | 1
O=C(Nc1ccc(F)c(Cl)c1)c1cc(C2CCCCN2C(=O)c2cccs2)on1 (stereo not drawn) | x | x | 8 | x | x | -3
Cc1nnc(N2C(=O)C(=O)/C(=C(/O)c3ccc4c(c3)OCCO4)C2c2ccc([N+](=O)[O-])cc2)s1 (stereo not drawn) | 24 | -3 | 2 | -3 | 48* | -8
O=c1oc2ccccc2nc1/C=C(O)/C=C\c1ccccc1 | 34 | 3 | 13 | 1 | 50* | 13
CCOC(=O)CC1OC(=O)c2cc3c(cc21)C(=O)OC3CC(=O)OCC (stereo not drawn) | 5 | 2 | 3 | 4 | -7 | -8
O=C(O)c1ccc(N2C(=O)/C(=C/c3ccc(-c4ccc([N+](=O)[O-])cc4)o3)C=C2c2ccccc2)cc1 | 40* | 9 | x | 12 | 30 | 6
Cc1ccc(CNC(=O)C2c3ccccc3C(=O)N3CCc4ccccc4C23)o1 (stereo not drawn) | 4 | -3 | 2 | -1 | 1 | 22*
CN1/C(=C/C(=O)c2nc(S(C)(=O)=O)ncc2Cl)C(C)(C)c2ccccc21 | 3 | -3 | x | -4 | 12 | 69*
C#CCOCCOCCOCCNc1nc(N2CCN(C(=O)CCCCCCCCCCNC(=O)Cn3cc(CCCCCN)nn3)CC2)nc(N2CCN(C(=O)CCCCCCCCCCNC(=O)[C@H]([C@@H](C)CC)n3cc(CCCCCN)nn3)CC2)n1 | x | -5 | x | -9 | 16 | 34*
COc1cc(OC)cc(-n2nnnc2SCC(=O)N2CCCC2)c1 | 5 | -4 | 1 | 0 | 5 | 10
N[C@@H](C(=O)N[C@@H]1C(=O)N2C(C(=O)O)=C(Cl)CS[C@H]12)c1ccccc1 | 6 | -2 | 46* | -1 | 2 | -21
Cc1ccsc1C(=O)N1CCCC(CO)(Cc2ccccc2F)C1 (stereo not drawn) | -4 | -5 | 0 | -2 | 0 | 6
O=C(Nc1ccn(CCCNCCCN2CCCC2=O)c(=O)n1)OCc1ccccc1 | x | x | -3 | x | x | -3
Cc1noc(C)c1COC(=O)CCCc1c[nH]c2ccccc12 | 16 | 5 | 0 | 9 | 71* | -5
COc1ccccc1C1=Nn2c(COc3ccccc3)nnc2SC1 | 1 | 51* | x | -3 | 5 | x
COc1ccccc1N1CCN(C2CCCN(C(=O)CN3CCCC3=O)C2)CC1 (stereo not drawn) | 2 | -1 | -4 | -3 | x | -2
CC(C)(C)c1ccc(O)c(N=Cc2cc(Br)ccc2O)c1 | 28 | 3 | 21* | -7 | 1 | 3
O=S(=O)([N-]c1nc2ccccc2nc1-[n+]1ccc(-c2ccncc2)cc1)c1ccccc1 | -10 | -17 | 22* | -9 | 6 | 1
O=C(N[C@@H]1c2ccccc2CC[C@@H]1OCc1ccccc1)c1ccc(C(F)(F)F)cc1 | x | 2 | -2 | 2 | x | -5
Cc1cccn2c(=O)c3cc(C#N)c(=NC(=O)c4ccccc4)n(Cc4ccco4)c3nc12 | x | 24 | 24* | 25 | 46* | 46*!
CC1CC(C)CN(C(C(=O)NC2CCCCC2)c2ccnc3ccccc23)C1 (stereo not drawn) | x | x | 2 | x | x | 0
Cc1cn(-c2cc(NC(=O)c3ccc(C)c(NC(=O)c4cccc(-c5cn[nH]c(=O)c5)c4)c3)cc(C(F)(F)F)c2)cn1 | -41 | -6 | x | 3 | 2 | 11

Source: PubChem (several laboratories)
